According to ChEMBL document CHEMBL1121996, “A new stable prostacyclin mimic, 7-oxoprostaglandin I2” (J Med Chem, 1982):
Blank lines part the entries; values can stand above or below the molecule they belong to.

What was measured:
[1] = organism: Homo sapiens; assay: Inhibitory concentration of compound in human platelet rich plasma against 2 umol of ADP-induced aggregation; format: functional
[2] = target: Adenylate cyclase type 1 (Homo sapiens) (UniProt Q08828); assay: Activation of human platelet adenylate cyclase at the concentration of 10 uMol; format: functional
How it was run: (§1)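 Adenylate cyclase in membranes prepared from human platelet-rich plasma, compound tested as Na salt. Activity is given as percent (mean ± SE) of measurable enzyme activity without drug, n = 8, with significance tested against the respective control. The method follows ref 17.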

[3] = system: Canis familiaris; assay: Percent change in total peripheral resistance produced by the compound on dogs by intravenous infusion rate of 500 ng/kg/min; format: functional, Canis lupus familiaris
How it was run: (§2)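 The compound was infused into a femoral vein at increasing concentrations, each dose level for 3 min. Mean peripheral blood pressure was taken in the femoral artery and heart rate by cardiotachometer. Total and coronary vascular resistance were calculated as blood pressure divided by the corresponding flow. Values are maximum changes as percent of resting values.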

[4] = system: Canis familiaris; assay: Percent change in total peripheral resistance produced by the compound on dogs by intravenous infusion rate of 5000 ng/kg/min; format: functional, Canis lupus familiaris; how it was run: as §2
[5] = system: Canis familiaris; assay: Percent change in cardiac out put produced by the compound on dogs by intravenous infusion rate of 5000 ng/kg/min; format: functional, Canis lupus familiaris, Heart; how it was run: as §2
[6] = system: Canis familiaris; assay: Percent change in coronary resistance produced by the compound on dogs by intravenous infusion rate of 500 ng/kg/min; format: functional, Canis lupus familiaris; how it was run: as §2
[7] = system: Canis familiaris; assay: Percent change in blood pressure produced by the compound on dogs by intravenous infusion rate of 5000 ng/kg/min; format: functional, Canis lupus familiaris; how it was run: as §2
[8] = system: Canis familiaris; assay: Percent change in coronary resistance produced by the compound on dogs by intravenous infusion rate of 1000 ng/kg/min; format: functional, Canis lupus familiaris; how it was run: as §2
[9] = system: Canis familiaris; assay: Percent change in cardiac out put produced by the compound on dogs by intravenous infusion rate of 500 ng/kg/min; format: functional, Canis lupus familiaris, Heart; how it was run: as §2
[10] = system: Canis familiaris; assay: Percent change in cardiac out put produced by the compound on dogs by intravenous infusion rate of 1000 ng/kg/min; format: functional, Canis lupus familiaris, Heart; how it was run: as §2
[11] = target: Adenylate cyclase type 1 (Homo sapiens) (UniProt Q08828); assay: Activation of human platelet adenylate cyclase at the concentration of 1 uMol; format: functional; how it was run: as §1
[12] = organism: Bos taurus; assay: Effective concentration of compound for relaxation of bovine coronary artery; format: functional
[13] = system: Canis familiaris; assay: Percent change in heart rate produced by the compound on dogs by intravenous infusion rate of 500 ng/kg/min; format: functional, Canis lupus familiaris; how it was run: as §2
[14] = system: Canis familiaris; assay: Percent change in heart rate produced by the compound on dogs by intravenous infusion rate of 1000 ng/kg/min; format: functional, Canis lupus familiaris; how it was run: as §2
[15] = system: Canis familiaris; assay: Percent change in coronary resistance produced by the compound on dogs by intravenous infusion rate of 5000 ng/kg/min; format: functional, Canis lupus familiaris; how it was run: as §2
[16] = system: Canis familiaris; assay: Percent change in heart rate produced by the compound on dogs by intravenous infusion rate of 5000 ng/kg/min; format: functional, Canis lupus familiaris; how it was run: as §2
[17] = system: Canis familiaris; assay: Percent change in blood pressure produced by the compound on dogs by intravenous infusion rate of 500 ng/kg/min; format: functional, Canis lupus familiaris; how it was run: as §2
[18] = system: Canis familiaris; assay: Percent change in total peripheral resistance produced by the compound on dogs by intravenous infusion rate of 1000 ng/kg/min; format: functional, Canis lupus familiaris; how it was run: as §2
[19] = system: Canis familiaris; assay: Percent change in blood pressure produced by the compound on dogs by intravenous infusion rate of 1000 ng/kg/min; format: functional, Canis lupus familiaris; how it was run: as §2
[20] = system: Canis familiaris; assay: Percent change in cardiac out put produced by the compound on dogs by intravenous infusion rate of 50 ng/kg/min; format: functional, Canis lupus familiaris, Heart; how it was run: as §2
[21] = system: Canis familiaris; assay: Percent change in total peripheral resistance produced by the compound on dogs by intravenous infusion rate of 50 ng/kg/min; format: functional, Canis lupus familiaris; how it was run: as §2
[22] = system: Canis familiaris; assay: Percent change in heart rate produced by the compound on dogs by intravenous infusion rate of 50 ng/kg/min; format: functional, Canis lupus familiaris; how it was run: as §2
[23] = system: Canis familiaris; assay: Percent change in blood pressure produced by the compound on dogs by intravenous infusion rate of 50 ng/kg/min; format: functional, Canis lupus familiaris; how it was run: as §2
[24] = system: Canis familiaris; assay: Percent change in coronary resistance produced by the compound on dogs by intravenous infusion rate of 50 ng/kg/min; format: functional, Canis lupus familiaris; how it was run: as §2

Chain of Adenylate cyclase type 1 (Homo sapiens) (Q08828 whole entry, looked up): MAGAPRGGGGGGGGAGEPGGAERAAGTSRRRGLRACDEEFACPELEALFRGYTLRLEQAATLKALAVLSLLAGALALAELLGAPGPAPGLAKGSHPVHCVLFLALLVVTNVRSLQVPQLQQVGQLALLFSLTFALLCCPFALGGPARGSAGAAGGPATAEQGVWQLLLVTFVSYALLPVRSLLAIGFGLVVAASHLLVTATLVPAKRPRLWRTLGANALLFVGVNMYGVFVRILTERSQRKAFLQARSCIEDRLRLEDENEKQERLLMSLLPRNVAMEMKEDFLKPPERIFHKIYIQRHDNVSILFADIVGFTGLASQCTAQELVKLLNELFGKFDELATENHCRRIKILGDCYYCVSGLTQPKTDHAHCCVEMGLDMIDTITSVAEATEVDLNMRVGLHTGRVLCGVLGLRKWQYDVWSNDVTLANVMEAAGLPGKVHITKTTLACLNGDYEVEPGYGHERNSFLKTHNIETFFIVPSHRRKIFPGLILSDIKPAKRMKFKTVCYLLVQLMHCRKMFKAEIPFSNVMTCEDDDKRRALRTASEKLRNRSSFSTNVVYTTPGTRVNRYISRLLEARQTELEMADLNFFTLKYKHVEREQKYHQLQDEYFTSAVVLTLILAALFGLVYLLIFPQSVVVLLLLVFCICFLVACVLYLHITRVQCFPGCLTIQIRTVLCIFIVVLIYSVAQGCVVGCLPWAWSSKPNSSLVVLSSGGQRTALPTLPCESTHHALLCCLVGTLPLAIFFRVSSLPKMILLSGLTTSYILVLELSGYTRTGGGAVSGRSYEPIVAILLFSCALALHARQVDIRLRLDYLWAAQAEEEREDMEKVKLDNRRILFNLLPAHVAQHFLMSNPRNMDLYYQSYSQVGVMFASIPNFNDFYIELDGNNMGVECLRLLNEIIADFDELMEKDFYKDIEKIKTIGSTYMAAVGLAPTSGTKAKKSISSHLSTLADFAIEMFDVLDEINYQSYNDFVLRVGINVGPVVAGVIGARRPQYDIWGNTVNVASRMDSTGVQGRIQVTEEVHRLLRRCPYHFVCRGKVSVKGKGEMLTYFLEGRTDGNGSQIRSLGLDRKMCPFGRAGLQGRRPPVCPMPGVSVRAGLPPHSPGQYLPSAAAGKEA

IC50 [1]: 15 ng/mL
Structure (SMILES): CCCCC[C@H](O)/C=C/[C@@H]1[C@H]2C(=O)/C(=C/CCCC(=O)[O-])O[C@H]2C[C@H]1O.[Na+]

Activity [2]: 825%
Activity [11]: 239%
EC50 [12]: 0.402 µM
Structure (SMILES): CCCCC[C@H](O)/C=C/[C@H]1[C@H](O)CC2O/C(=C\CCCC(=O)[O-])C(=O)[C@@H]21.[Na+] (stereo partly drawn)
Hemodynamic change [3]: -8.3%
Hemodynamic change [4]: -40.7%
Hemodynamic change [5]: -22.3%
Hemodynamic change [6]: -2.2%
Hemodynamic change [7]: -49%
Hemodynamic change [8]: -6.1%
Hemodynamic change [9]: -1.6%
Hemodynamic change [10]: -3.9%
Hemodynamic change [13]: 0%
Hemodynamic change [14]: -2%
Hemodynamic change [15]: -28.8%
Hemodynamic change [16]: -13.8%
Hemodynamic change [17]: -8.1%
Hemodynamic change [18]: -13.3%
Hemodynamic change [19]: -13.3%

Activity [2]: 1740%
IC50 [1]: 1 ng/mL
Activity [11]: 374%
EC50 [12]: 0.043 µM
Structure (SMILES): CCCCC[C@H](O)/C=C/[C@@H]1[C@H]2C/C(=C/CCCC(=O)[O-])O[C@H]2C[C@H]1O.[Na+] [EPOPROSTENOL SODIUM]
Hemodynamic change [20]: -5.6%
Hemodynamic change [21]: -11.5%
Hemodynamic change [22]: 3.6%
Hemodynamic change [23]: -13.6%
Hemodynamic change [24]: -2.8%
